The values that follow come from ChEMBL document CHEMBL1142286, “2-Oxo-tetrahydro-1,8-naphthyridines as selective inhibitors of malarial protein farnesyltransferase and as anti-malarials” (Bioorg Med Chem Lett, 2008).

Data set [1] deals with Plasmodium falciparum. In words: Inhibition of Plasmodium falciparum protein farnesyltransferase at 50 nM.
A short description of data set [2]: (§1) Metabolic stability assessed as half life in mouse liver microsomes. Format: ADME, Microsome. As to conditions: liver microsomes. Put shortly:
(§2)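 Compound incubated with mouse liver microsomes. Half-time is for the loss of parent compound, in minutes.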
Background: Liver microsomes are a subcellular fraction often used to study metabolism.

Data set [3] concerns Plasmodium falciparum. As to the kind of experiment: Inhibition of Plasmodium falciparum protein farnesyltransferase at 5 nM.
Data set [4] relates to Plasmodium falciparum. As to the kind of experiment: Inhibition of Plasmodium falciparum protein farnesyltransferase at 0.5 nM.
For data set [5], the system named is Plasmodium falciparum. In words: Antimalarial activity against chloroquine-resistant Plasmodium falciparum K1 in human red blood cells after 48 hrs. Format: functional. As to conditions: K1, 48 h, read-out: ED50 (the source's name). The gist of the method: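 Parasites grown in red blood cell cultures; ED50 is the concentration that inhibits parasite growth by 50%.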

Data set [6] relates to Plasmodium falciparum. As to the kind of experiment: Antimalarial activity against chloroquine-sensitive Plasmodium falciparum 3D7 in human red blood cells after 48 hrs. Format: functional. As to conditions: 3D7, 48 h, read-out: ED50 (the source's name). The gist of the method: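 P. falciparum strain 3D7 (chloroquine-sensitive) grown in red blood cell cultures. ED50 was taken as the compound concentration that inhibits parasite growth by 50%.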

For data set [7], the system named is Plasmodium falciparum. As to the kind of experiment: Inhibition of Plasmodium falciparum protein farnesyltransferase at 500 nM.
For data set [8], the species on record is Rattus norvegicus. As to the kind of experiment: Inhibition of rat protein farnesyltransferase at 500 nM.
The species entered for data set [9] is Rattus norvegicus. In words: Inhibition of rat protein farnesyltransferase at 5000 nM.
The species entered for data set [10] is Rattus norvegicus. In words: Inhibition of rat protein farnesyltransferase at 0.5 nM.
Data set [11] is filed under the species Rattus norvegicus. As to the kind of experiment: Inhibition of rat protein geranylgeranyltransferase 1 at 1 uM. Put shortly: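 Run like the rat PFT assay, but with rat PGGT-I (5 ng), H-Ras-CVLL peptide as substrate, and [3H]geranylgeranyl pyrophosphate as donor. Read-out is percent inhibition at a single inhibitor concentration.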
The species named for data set [12] is Rattus norvegicus. As to the kind of experiment: Inhibition of rat protein farnesyltransferase at 5 nM.
For data set [13], the species on record is Rattus norvegicus. In words: Inhibition of rat protein farnesyltransferase at 50 nM.
Data set [14] has as its system Liver. The description is as §1. Format: ADME, Microsome. As to conditions: microsomes. The gist of the method:
as §2

For data set [15], the system named is Plasmodium falciparum. As to the kind of experiment: Antimalarial activity against Plasmodium falciparum. Format: functional. As to conditions: read-out: ED50. The gist of the method: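 P. falciparum parasites (chloroquine-sensitive strain 3D7 and chloroquine-resistant strain K1) were grown in red blood cell cultures with compound. ED50 is the concentration giving 50% inhibition of parasite growth, in nM.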

A value given as a limit tells only on which side of the number the result lay.

Turning to `Cn1cncc1CN1C(=O)C(N(Cc2ccc(S(C)(=O)=O)cc2)S(=O)(=O)c2ccccn2)Cc2cc(C#N)cnc21` (configuration not stated), the inhibition (in general, the percentage by which the read-out fell short of the control) worked out at 48% in data set [1], 3% in data set [3], 0% in [4] and 91% in data set [7]. Besides, in data set [2], the half-life (as a rule, the time needed for the level to fall by half in the phase considered) was found to be 15 min. Further, the EC50 in data set [5] was greater than 5000 nM; in [6], 3100 nM.

Consider `COC(=O)N1CCC(CN(C2Cc3cc(C#N)cnc3N(Cc3cncn3C)C2=O)S(=O)(=O)c2cn(C)cn2)CC1` (configuration not stated), for which the inhibition in data set [8] came out at 71%; in data set [9] it was 85%; in data set [1] it was 95%; in [10], 0%; in data set [3], 71%; in data set [11], 5%. Moreover, the inhibition in data set [4] was found to be 33%; in data set [12] it was 7%; in [13] it was 28%; in data set [7], 98%. In addition, the half-life in [2] was greater than 120 min. The EC50 turned out to be 175 nM in data set [5] and 350 nM in data set [6].

As to `Cn1cnc(S(=O)(=O)N(Cc2ccc(S(C)(=O)=O)cc2)C2Cc3cc(C#N)cnc3N(Cc3cncn3C)C2=O)c1` (configuration not stated), the inhibition was determined as 9% in data set [8]; 47% in [9]; 98% in [1]; 0% in data set [10]; 80% in data set [3]; 0% in [11]. Further, the inhibition in data set [4] was 27%; in data set [12] it was 0%; in [13], 0%; in [7] it was 99%. For the same compound, in data set [2], the half-life was determined as 52 min. The figures for the EC50 in data set [5] and in data set [6] were 300 nM and 420 nM, respectively.

On to `Cn1cnc(S(=O)(=O)NC2Cc3cc(C#N)cnc3N(Cc3cncn3C)C2=O)c1` (configuration not stated), for which the inhibition in data set [8] is 0%; in data set [9] it was 39%; in data set [1], 66%; in data set [10] it was 0%; in [3], 32%; in data set [11] it was 0%. Moreover, the inhibition is 15% in [4], 0% in data set [12], 1% in [13] and 94% in [7]. Also, the EC50 in [5] and in [6] was greater than 5000 nM in each case.

For `COC(=O)N1CCC(CN(C2Cc3cc(C#N)ccc3N(Cc3cncn3C)C2)S(=O)(=O)c2cn(C)cn2)CC1` (configuration not stated), the half-life in data set [2] was determined as 3.8 min.

Regarding `COC(=O)N1CCC(CN(C2Cc3cc(C#N)cnc3N(Cc3cncn3C)C2=O)S(=O)(=O)c2ccccn2)CC1` (configuration not stated), the inhibition in data set [1] was determined as 88%; in data set [3], 16%; in [4] it was 0%; in data set [7], 97%. Moreover, the figures for the EC50 in [5] and in data set [6] were 310 nM and 320 nM, respectively.

Take `Cn1cnc(S(=O)(=O)N(Cc2ccc(S(C)(=O)=O)cc2)C2Cc3cc(C#N)ccc3N(Cc3cncn3C)C2)c1` (configuration not stated): the t1/2 in [14] came out at 15.6 min.

Regarding `Cn1cnc(S(=O)(=O)NC2Cc3cc(Br)cnc3N(Cc3cncn3C)C2=O)c1` (configuration not stated), the inhibition is 8% in data set [8]; 51% in data set [9]; 28% in data set [1]; 0% in data set [10]; 0% in data set [3]; 16% in data set [11]. Moreover, the inhibition stood at 0% in data set [4], 5% in data set [12], 8% in data set [13] and 74% in [7]. Further, the EC50 in [5] and in [6] was greater than 5000 nM each time.

Take `COC(=O)N1CCC(CN(C2Cc3cc(C#N)ccc3N(Cc3cncn3C)C2)S(=O)(=O)c2ccccn2)CC1` (configuration not stated): in [15], the EC50 turned out to be 320 nM. Moreover, the half-life in [2] amounted to 5.4 min.
